According to paper PMC2775413 (Bioorganic & medicinal chemistry, 2009):

Assays:
[1] = Metabolism in fresh mouse brain homogenate with NADPH; assay type: in vitro ADME; conditions: PBS pH 7.4, 37 °C, NADPH in excess
In short: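 Three fresh mouse brains were homogenized in PBS pH 7.4 (1 mL per brain) with NADPH regenerating buffers A and B, then pooled. Test compound was added from a 200 μM stock and incubated at 37 °C for 0, 10, 20 and 40 min. Reactions were stopped by heating to 95 °C for 1 min. HPLC with UV at 310 or 260 nm depending on compound; analyte/internal standard peak-area ratio normalized to t = 0.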

[2] = Metabolism of prodrugs in fresh mouse plasma with NADPH regenerating system; assay type: in vitro ADME; conditions: 37 °C; for Metabolism in fresh mouse plasma (prodrug remaining by HPLC): NADPH regenerating system, over 80 minutes
[3] = Anaerobic microsome assay for azide metabolism; assay type: in vitro ADME, rat
In short: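 Rat liver microsomes, NADPH regenerating system, test azide added from a 100 μM stock. PBS was deoxygenated by N2 bubbling for 15 min. Vials were sealed with septa, the headspace N2-purged and kept under an N2 balloon, and equilibrated at 37 °C. Microsomes were injected through the septum and incubated 0, 10, 20, 40 min. Acetonitrile quench, protein precipitation at 0 °C, supernatant dried, reconstituted in 2% formic acid, HPLC; peak area normalized to t = 0.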

[4] = Mouse brain uptake study after i.p. injection; assay type: in vivo; conditions: for Brain AUC over the 20-minute experiment compared with 5: i.p., 5 at 3.7 mg/kg
Standard microsome assay = assay type: in vitro ADME, rat; conditions: 37 °C

Molecule: 1-((S)-1-{2-[2-aminoethyl]phenylamino}-5-nitroguanidinopentan-2-ylcarbamoyloxy)ethyl pivalate [Compound 3]
- Metabolism in mouse brain homogenate (compound amount over time) [1]: decreased over the course of the experiment
- Conversion of prodrug to parent compound (4) in mouse plasma ([2]; HPLC peak of 4 over time): converted to the parent compound
- Metabolism in fresh mouse plasma (prodrug remaining by HPLC) [2]: rapid

Molecule: Cc1cc(N)nc(C[C@@H]2CNC[C@@H]2OCCN=[N+]=[N-])c1 (racemic) [Compound 1, 6-((4-(2-Azidoethoxy)pyrrolidin-3-yl)methyl)-4-methyl-pyridin-2-amine]
- Metabolism in mouse brain homogenate (compound amount over time) [1]: did not decrease
- Metabolism in fresh mouse plasma (prodrug remaining by HPLC) [2]: No significant metabolism
- Formation of amine from azide (mass spectral analysis of reaction mixtures) ([3]; anaerobic microsome incubation): no peak corresponding to the amine

Molecule: CC(=O)N(CCO[C@H]1CNC[C@H]1Cc1cc(C)cc(N)n1)CCc1cccc(F)c1 (racemic) [Compound 6, N-(2-(4-((6-Amino-4-methylpyridin-2-yl)-methyl)pyrrolidin-3-yloxy)ethyl)-N-(3-fluoro-phenethyl)acetamide]
- Time of peak brain concentration ([4]; mouse, i.p. 4.1 mg/kg, 20-minute experiment): 5 min
- Brain AUC over the 20-minute experiment compared with 5 ([4]; mouse): roughly the same

Molecule: COC(=O)N(CCO[C@H]1CNC[C@H]1Cc1cc(C)cc(N)n1)CCc1cccc(F)c1 (racemic) [Compound 7, Methyl 2-(4-((6-amino-4-methylpyridin-2-yl)-methyl)pyrrolidin-3-yloxy)ethyl(3-fluoro-phenethyl)carbamate]
- Tmax ([4]; mouse, plasma, ip, 4.3 mg/kg): 5 min

Molecule: Cc1cc(N)nc(C[C@@H]2CNC[C@@H]2OCCNCCc2cccc(F)c2)c1 [Compound 5]
- Amount of compound lost with rat liver microsomes (Standard microsome assay; over 30 minutes, in presence and absence of NADPH): approximately 20%
- Toxicity in mice ([4]; i.p. injection at 3.7 mg/kg): no toxicity was observed

Molecule: Cc1cc(N)nc(C[C@@H]2CNC[C@@H]2OCCN(CCc2cccc(F)c2)C(=O)OCc2ccccc2)c1 [Compound 8, Benzyl 2-(4-((6-amino-4-methylpyridin-2-yl)-methyl)pyrrolidin-3-yloxy)ethyl(3-fluoro-phenethyl)carbamate]
- Peak plasma concentration ([4]; mouse, i.p. 5.1 mg/kg, 20-minute experiment): around 1 μM
- Brain AUC over the 20-minute experiment compared with 5 ([4]; mouse): much lower

Molecule: Cc1cc(-c2ccccc2)nnc1NCCN1CCOCC1 [minaprine, reference compound]
- Concentration remaining with microsomes at 20 min (Standard microsome assay; 20 min): not quantifiable
- Metabolism by microsomes under anaerobic conditions ([3]; 37 °C, deoxygenated buffer, nitrogen atmosphere, NADPH): metabolized readily
